Data published in ChEMBL document CHEMBL1144643, “Optimization of imidazole amide derivatives as cannabinoid-1 receptor antagonists for the treatment of obesity” (Bioorg Med Chem Lett, 2007).
pKi: −log10 of the molar value. Values belong to the molecule of their own block, whether it stands above or below them. Active and inactive are the calls of the source. The rule behind the calls is not given here.

How the values were obtained:
Cannabinoid receptor 1 [1] = biological target: T1, Cannabinoid receptor 1 (Homo sapiens, UniProt P21554); test: biochemical; type: cell-based, HEK293
T1 sequence (P21554 whole entry): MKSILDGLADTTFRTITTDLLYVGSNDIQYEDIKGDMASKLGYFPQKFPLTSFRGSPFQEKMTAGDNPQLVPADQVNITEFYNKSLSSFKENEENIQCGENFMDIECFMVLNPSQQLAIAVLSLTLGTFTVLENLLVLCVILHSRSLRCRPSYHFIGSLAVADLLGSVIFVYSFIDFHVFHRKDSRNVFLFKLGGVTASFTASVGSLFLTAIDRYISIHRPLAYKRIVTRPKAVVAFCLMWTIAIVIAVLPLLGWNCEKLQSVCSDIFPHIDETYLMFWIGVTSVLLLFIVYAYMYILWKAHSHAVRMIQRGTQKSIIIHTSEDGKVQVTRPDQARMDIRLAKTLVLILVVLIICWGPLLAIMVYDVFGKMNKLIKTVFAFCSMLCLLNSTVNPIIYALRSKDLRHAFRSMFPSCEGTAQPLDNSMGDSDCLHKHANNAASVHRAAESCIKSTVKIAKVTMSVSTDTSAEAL

Cannabinoid receptor 2 = Cannabinoid receptor 2 (Homo sapiens, UniProt P34972); test: Displacement of [3H][…] from human CB2 receptor expressed in HEK293 cells; type: cell-based
Sequence of Cannabinoid receptor 2 (P34972 whole entry): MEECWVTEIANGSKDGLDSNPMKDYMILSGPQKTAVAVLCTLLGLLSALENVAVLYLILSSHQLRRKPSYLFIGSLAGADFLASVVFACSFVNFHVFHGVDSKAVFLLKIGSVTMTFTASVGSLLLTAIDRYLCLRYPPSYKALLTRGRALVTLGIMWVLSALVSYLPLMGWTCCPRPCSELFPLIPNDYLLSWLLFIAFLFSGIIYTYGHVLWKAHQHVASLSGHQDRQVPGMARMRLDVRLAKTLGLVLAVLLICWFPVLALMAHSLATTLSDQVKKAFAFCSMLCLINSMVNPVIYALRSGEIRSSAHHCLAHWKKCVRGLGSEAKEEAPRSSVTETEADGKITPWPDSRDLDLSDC
Method in brief: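 HEK 293 membranes expressing human CB-2 (3.3 µg protein) incubated with 0.3 nM [3H]CP 55940 and varying competitor concentrations. Binding buffer: 50 mM Tris pH 7.4, 2.5 mM EDTA, 5 mM MgCl2, 0.1% fatty-acid-free BSA; 90 min at 30 °C with shaking. Nonspecific binding defined with 10 µM WIN 55212-2. Filtered through GF/C plates, read by scintillation counting. Nonlinear regression; mean of two or more triplicate runs.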

Cannabinoid receptor 1 [2] = biological target: T1, Cannabinoid receptor 1; test: Antagonist activity at human CB1 receptor expressed in CHOK1 cells assessed as inhibition of forskolin-stimulated cAMP levels; type: functional, cell-based; conditions: CHO-K1
Method in brief: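 Incubated 20 min at 37 °C with graded agonist plus 3 µM forskolin (final), with or without a fixed antagonist concentration. cAMP measured by scintillation proximity assay. Kb from the agonist EC50 concentration ratio: pKb = log(CR−1) − log B.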

Rattus norvegicus [3] = test: Reduction of body weight in Zucker fa/fa rat at 10 mg/kg, po after 8 days; type: functional; design: scale not given: the % may be the effect or the level left
Method in brief: (§1)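 Two-day baseline body weight and 24 h food and water intake, then weight-matched into groups. Daily oral dose of 1, 5 or 10 mg/kg suspension (2 mL/kg) before the nocturnal feeding phase. Body weight recorded daily; change versus vehicle-treated rats.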

Rattus norvegicus [4] = test: Reduction of food intake in fasted-refed Wistar rat at 10 mg/kg, po after 0.5 hrs; type: functional; design: scale not given: the % may be the effect or the level left
Method in brief: (§2)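 Male Wistar rats, individually housed on mesh floors, 12-h/12-h light/dark cycle, fasted overnight (18 h). Single oral dose of vehicle or compound at 10 mg/kg (2 mL/kg), vehicle 30% cyclodextrin or PEG/MSA, 1 h before re-feeding. Cumulative food intake recorded at 30, 60, 90, 180 and 240 min, corrected for spillage. 10 rats per group; percent reduction versus vehicle.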

[5] = Cmax in Wistar rat plasma at 10 mg/kg, po; type: ADME, organism-based; design: dose 10 mg/kg, route oral
Method in brief: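 Wistar rats dosed orally at 10 mg/kg, typically as a 30% cyclodextrin suspension or as a suspension in PEG400/25 mM methanesulfonic acid (80:20). Plasma levels sampled typically at 0.5, 1 and 2 h after dosing; Cmax taken from these time points.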

Rattus norvegicus [6] = test: Reduction of food intake in fasted-refed Wistar rat at 10 mg/kg, po after 1.5 hrs; type: functional; design: scale not given: the % may be the effect or the level left
Method in brief: as §2

Rattus norvegicus [7] = test: Reduction of food intake in fasted-refed Wistar rat at 10 mg/kg, po after 4 hrs; type: functional; design: scale not given: the % may be the effect or the level left
Method in brief: as §2

Rattus norvegicus [8] = test: Reduction of food intake in fasted-refed Wistar rat at 10 mg/kg, po after 1 hr; type: functional; design: scale not given: the % may be the effect or the level left
Method in brief: as §2

Rattus norvegicus [9] = test: Reduction of food intake in fasted-refed Wistar rat at 10 mg/kg, po after 3 hrs; type: functional; design: scale not given: the % may be the effect or the level left
Method in brief: as §2

Rattus norvegicus [10] = test: Reduction of body weight in Zucker fa/fa rat at 10 mg/kg, po after 13 days; type: functional; design: scale not given: the % may be the effect or the level left
Method in brief: as §1

Rattus norvegicus [11] = test: Reduction of body weight in Zucker fa/fa rat at 5 mg/kg, po after 13 days; type: functional; design: scale not given: the % may be the effect or the level left
Method in brief: as §1

Rattus norvegicus [12] = test: Reduction of body weight in Zucker fa/fa rat at 1 mg/kg, po after 13 days; type: functional, Zuker fa/fa; design: scale not given: the % may be the effect or the level left
Method in brief: as §1

[13] = Drug level in Wistar rat brain at 10 mg/kg, po after 2 hrs; type: ADME, organism-based; design: dose 10 mg/kg, route oral; conditions: read-out: Drug uptake
Method in brief: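 Brain levels measured 2 h after a 10 mg/kg oral dose to Wistar rats, within pharmacokinetic screening; oral vehicle was PEG/MSA suspension.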

Rattus norvegicus [14] = test: Reduction of food intake in fasted-refed Wistar rat at 10 mg/kg, po after 0.5 to 4 hrs; type: functional; design: scale not given: the % may be the effect or the level left
Method in brief: as §2

Rattus norvegicus [15] = test: Effect on cumulative food intake in fasted-refed Wistar rat assessed as appetite suppression at 10 mg/kg, po; type: functional, organism-based; design: dose 10 mg/kg
Method in brief: as §2

Compound: COc1ccc(-n2cc(C(=O)NC3CCCCC3)nc2-c2ccc(Cl)cc2Cl)cc1
pKi (Cannabinoid receptor 1 [1]): 8.31

Compound: O=C(NC1CCCCC1)c1cn(-c2cccnc2)c(-c2ccccc2Cl)n1
pKi (Cannabinoid receptor 1 [1]): 5.96

Compound: COc1ccccc1-c1nc(C(=O)NC2CCCCC2)cn1-c1ccc(Cl)cc1
pKi (Cannabinoid receptor 1 [1]): 7.02

Compound: O=C(NC1CCCCC1)c1cn(-c2ccc(Cl)cc2)c(-c2cc(Cl)ccc2Cl)n1
pKi (Cannabinoid receptor 1 [1]): 7.60

Compound: O=C(N[C@@H]1c2ccccc2C[C@@H]1O)c1cn(-c2ccc(Cl)cc2)c(-c2ccccc2Cl)n1
pKi (Cannabinoid receptor 1 [1]): 7.74
pKi (Cannabinoid receptor 2): 5.29
Kb (Cannabinoid receptor 1 [2]): 9.2 nM

Compound: O=C(NC1CCCCC1)c1cn(-c2ccc(Cl)cc2)c(-c2ccccc2)n1
pKi (Cannabinoid receptor 1 [1]): 6.89

Compound: CCc1c(C(=O)N[C@H]2CCCC[C@@H]2O)nc(-c2ccccc2Cl)n1-c1ccc(Br)cc1
Activity (Rattus norvegicus [3]): 5.6%
Activity (Rattus norvegicus [4]): 63%
Cmax [5]: 2100 nM
Activity (Rattus norvegicus [6]): 62%
Activity (Rattus norvegicus [7]): 35%
Activity (Rattus norvegicus [8]): 64%
Activity (Rattus norvegicus [9]): 52%
Activity (Rattus norvegicus [10]): -10.6%
pKi (Cannabinoid receptor 1 [1]): 8.43
Activity (Rattus norvegicus [11]): -6.1%
pKi (Cannabinoid receptor 2): 5.57
Kb (Cannabinoid receptor 1 [2]): 13 nM
Activity (Rattus norvegicus [12]): -1.9%

Compound: Cc1ccc(-c2nc(C(=O)NC3CCCCC3)cn2-c2ccc(Cl)cc2)c(C)c1
pKi (Cannabinoid receptor 1 [1]): 8.14

Compound: CCCCc1c(C(=O)N[C@H]2CCCC[C@@H]2O)nc(-c2ccccc2Cl)n1-c1ccc(Cl)cc1
pKi (Cannabinoid receptor 1 [1]): 8.00

Compound: CCc1ccccc1-c1nc(C(=O)NC2CCCCC2)cn1-c1ccc(Cl)cc1
pKi (Cannabinoid receptor 1 [1]): 7.41

Compound: O=C(NC1CCCCC1)c1cn(-c2ccc(Cl)cc2)c(-c2ccc(F)cc2F)n1
pKi (Cannabinoid receptor 1 [1]): 7.44

Compound: O=C(N[C@H]1c2ccccc2C[C@H]1O)c1cn(-c2ccc(Cl)cc2)c(-c2ccccc2Cl)n1
pKi (Cannabinoid receptor 1 [1]): 8.20
pKi (Cannabinoid receptor 2): 5.92
Kb (Cannabinoid receptor 1 [2]): 2.2 nM

Compound: O=C(N[C@H]1CCCC[C@@H]1O)c1cn(-c2ccc(Cl)cc2)c(-c2ccccc2Cl)n1
concentration at 2 h [13]: 110 nM
Cmax [5]: 1640 nM
pKi (Cannabinoid receptor 1 [1]): 7.54
pKi (Cannabinoid receptor 2): 5.28
Kb (Cannabinoid receptor 1 [2]): 7.1 nM
Activity (Rattus norvegicus [14]): 34%

Compound: Cc1c(C(=O)NN2CCCCC2)nn(-c2ccc(Cl)cc2Cl)c1-c1ccc(Cl)cc1 [RIMONABANT]
Activity (Rattus norvegicus [3]): 6.5%

Compound: O=C(NC1CCCCC1)c1cn(-c2ccc(Cl)cc2)c(-c2ccc(Cl)cc2Cl)n1
Cmax [5]: 50 nM
Activity (Rattus norvegicus [15]): inactive
pKi (Cannabinoid receptor 1 [1]): 8.41
pKi (Cannabinoid receptor 2): 6.62
Kb (Cannabinoid receptor 1 [2]): 18 nM

Compound: Cc1ccc(-n2cc(C(=O)NC3CCCCC3)nc2-c2ccccc2Cl)cc1
pKi (Cannabinoid receptor 1 [1]): 8.34

Compound: O=C(NC1CCCCC1)c1cn(-c2ccc(F)cc2)c(-c2ccc(Cl)cc2Cl)n1
pKi (Cannabinoid receptor 1 [1]): 8.09

Compound: CN[C@H]1CCCC[C@@H]1NC(=O)c1cn(-c2ccc(Cl)cc2)c(-c2ccc(Cl)cc2Cl)n1
pKi (Cannabinoid receptor 1 [1]): 6.21

Compound: O=C(N[C@H]1CCC[C@@H]1O)c1cn(-c2ccc(Cl)cc2)c(-c2ccccc2Cl)n1
concentration at 2 h [13]: 330 nM
Cmax [5]: 2110 nM
pKi (Cannabinoid receptor 1 [1]): 7.54
pKi (Cannabinoid receptor 2): 5.20
Kb (Cannabinoid receptor 1 [2]): 9.7 nM
Activity (Rattus norvegicus [14]): 26%

Compound: CC1CCC(n2cc(C(=O)NC3CCCCC3)nc2-c2ccccc2Cl)CC1 (stereo not given)
pKi (Cannabinoid receptor 1 [1]): 7.77

Compound: Cc1ccccc1-c1nc(C(=O)NC2CCCCC2)cn1-c1ccc(Cl)cc1
pKi (Cannabinoid receptor 1 [1]): 7.68
pKi (Cannabinoid receptor 2): < 6.00
Kb (Cannabinoid receptor 1 [2]): 7.3 nM

Compound: Cc1ccc(-n2cc(C(=O)NC3CCCCC3)nc2-c2ccc(Cl)cc2Cl)cc1
pKi (Cannabinoid receptor 1 [1]): 8.72

Compound: O=C(NC1CCCCC1)c1cn(-c2ccc(F)cc2)c(-c2ccccc2Cl)n1
pKi (Cannabinoid receptor 1 [1]): 7.70

Compound: O=C(NC1CCCCC1O)c1cn(-c2ccc(Cl)cc2)c(-c2ccc(Cl)cc2Cl)n1 (racemic)
pKi (Cannabinoid receptor 1 [1]): 7.66
pKi (Cannabinoid receptor 2): 5.96
Kb (Cannabinoid receptor 1 [2]): 4.4 nM
Activity (Rattus norvegicus [14]): 21%

Compound: CN[C@@H]1CCCC[C@H]1NC(=O)c1cn(-c2ccc(Cl)cc2)c(-c2ccc(Cl)cc2Cl)n1
pKi (Cannabinoid receptor 1 [1]): 6.04

Compound: COc1ccc(-n2cc(C(=O)NC3CCCCC3)nc2-c2ccccc2Cl)cc1
pKi (Cannabinoid receptor 1 [1]): 8.05

Compound: O=C(N[C@H]1c2ccccc2C[C@@H]1O)c1cn(-c2ccc(Cl)cc2)c(-c2ccccc2Cl)n1 (racemic)
pKi (Cannabinoid receptor 1 [1]): 7.66

The remaining lines, values ahead:

pKi (Cannabinoid receptor 2): 5.64
Compound: CCc1c(C(=O)N[C@H]2CCCC[C@@H]2O)nc(-c2ccccc2Cl)n1-c1ccc(Cl)cc1

pKi (Cannabinoid receptor 1 [1]): 8.16
Compound: Cc1c(C(=O)N[C@H]2CCCC[C@@H]2O)nc(-c2ccccc2Cl)n1-c1ccc(Cl)cc1

pKi (Cannabinoid receptor 1 [1]): 7.72
Compound: O=C(N[C@H]1CCCC[C@@H]1O)c1nc(-c2ccccc2Cl)n(-c2ccc(Cl)cc2)c1Br

pKi (Cannabinoid receptor 1 [1]): 7.39
Compound: O=C(N[C@H]1Cc2ccccc2[C@@H]1O)c1cn(-c2ccc(Cl)cc2)c(-c2ccccc2Cl)n1 (racemic)

pKi (Cannabinoid receptor 1 [1]): 8.24
pKi (Cannabinoid receptor 2): 5.57
Kb (Cannabinoid receptor 1 [2]): 1.4 nM
Compound: CCCc1c(C(=O)N[C@H]2CCCC[C@@H]2O)nc(-c2ccccc2Cl)n1-c1ccc(Cl)cc1

pKi (Cannabinoid receptor 1 [1]): 7.12
Compound: O=C(N[C@@H]1CCC[C@H]1O)c1cn(-c2ccc(Cl)cc2)c(-c2ccccc2Cl)n1

pKi (Cannabinoid receptor 1 [1]): 6.03
Compound: N[C@@H]1CCCC[C@H]1NC(=O)c1cn(-c2ccc(Cl)cc2)c(-c2ccc(Cl)cc2Cl)n1

pKi (Cannabinoid receptor 1 [1]): 7.77
Compound: O=C(N[C@H]1Cc2ccccc2[C@H]1O)c1cn(-c2ccc(Cl)cc2)c(-c2ccccc2Cl)n1 (racemic)

pKi (Cannabinoid receptor 1 [1]): 8.66
pKi (Cannabinoid receptor 2): 5.64
Kb (Cannabinoid receptor 1 [2]): 11 nM
Compound: O=C(NC1CCCCC1)c1cn(-c2ccc(Cl)cc2)c(-c2ccccc2Cl)n1

pKi (Cannabinoid receptor 1 [1]): 7.74
Compound: CC(C)c1c(C(=O)N[C@H]2CCCC[C@@H]2O)nc(-c2ccccc2Cl)n1-c1ccc(Cl)cc1

pKi (Cannabinoid receptor 1 [1]): 7.47
Compound: CN(C(=O)c1cn(-c2ccc(Cl)cc2)c(-c2ccccc2Cl)n1)C1CCCCC1

pKi (Cannabinoid receptor 1 [1]): 6.57
Compound: N[C@H]1CCCC[C@@H]1NC(=O)c1cn(-c2ccc(Cl)cc2)c(-c2ccc(Cl)cc2Cl)n1

pKi (Cannabinoid receptor 1 [1]): 7.01
Kb (Cannabinoid receptor 1 [2]): 22 nM
Compound: O=C(N[C@@H]1CCCC[C@H]1O)c1cn(-c2ccc(Cl)cc2)c(-c2ccccc2Cl)n1
